Screening results deposited in PubChem BioAssay by several laboratories.
Hits are enriched below; roughly 3.5% of the tested compounds scored in any of these assays.
STAT3 act = increases IL-6 driven STAT3 reporter signal; U3A cells, IL-6 STAT3-luciferase reporter, luminescence; 100% = signal with IL-6 EC80 alone; activation (% of control), % at 5.6 µM; 0.91% of 190,000 active; AID 871;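 active means activation above the screen-wide mean of compound activation plus 3 SD, cut at about 130% in these data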;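 further: 0% = background luminescence of wells with medium and substrate only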
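Material: human U3A cells carrying STAT3-luciferase construct. Measured by: reporter luminescence signal. Timing: compound 1 h, then IL-6 6 h at 37 °C.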
FXIIa inh 1536 = blocks human coagulation factor XIIa protease activity. P00748. purified FXIIa, Boc-QGR-AMC fluorogenic substrate, 2 h. inhibition, % at 5 µM. 0.3% of 220,000 active. AID 800; in the data active means inhibition above about 40%;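 further: 0% = enzyme with no compound and 100% = blank without enzyme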
Target sequence (P00748 20-372 limits assumed): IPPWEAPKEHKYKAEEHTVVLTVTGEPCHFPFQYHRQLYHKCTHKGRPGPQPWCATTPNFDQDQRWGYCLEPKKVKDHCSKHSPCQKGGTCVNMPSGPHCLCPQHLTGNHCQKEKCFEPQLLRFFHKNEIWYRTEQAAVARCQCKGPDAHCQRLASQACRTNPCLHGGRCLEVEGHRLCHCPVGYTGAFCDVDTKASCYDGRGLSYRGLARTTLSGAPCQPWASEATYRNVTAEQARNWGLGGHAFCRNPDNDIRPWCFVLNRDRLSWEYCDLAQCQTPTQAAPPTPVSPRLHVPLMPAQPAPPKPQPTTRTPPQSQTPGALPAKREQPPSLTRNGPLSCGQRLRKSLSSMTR
Target sequence (P00748 373-615 limits assumed): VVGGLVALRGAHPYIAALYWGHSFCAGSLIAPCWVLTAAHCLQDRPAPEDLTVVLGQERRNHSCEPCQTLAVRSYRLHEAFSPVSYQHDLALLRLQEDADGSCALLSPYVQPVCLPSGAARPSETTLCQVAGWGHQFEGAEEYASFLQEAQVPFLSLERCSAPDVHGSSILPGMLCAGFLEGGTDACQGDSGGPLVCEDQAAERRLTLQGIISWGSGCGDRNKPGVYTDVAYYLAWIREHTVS
Thrombin inh = inhibitors of human thrombin | P00734 | alpha-thrombin, Boc-VPR-AMC fluorogenic substrate cleavage | inhibition, % at 5 µM | 0.26% of 220,000 active | AID 1046;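 active means inhibition at or above 40%; inactive means inhibition below 40%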;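 further: 0% = enzyme with no compound and 100% = wells without enzyme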
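Material: human alpha-thrombin enzyme / Medium: pH 7.5 Tris (50 mM) with NaCl 150 mM, Tween 20 0.05% / Compound: single-point dosing at 5 µM, 0.2% DMSO / Incubation: enzyme reaction carried out at room temperature / Detection: AMC fluorescence, 355/460 nm / Read-out basis: percent inhibition scaled between no-compound controls and no-enzyme blanks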
AHR act = activates the human aryl hydrocarbon receptor | activation, % at 5 µM | AID 2796 | P35869 | AHR-responsive luciferase reporter cells, luminescence | 2.5% of 320,000 active; in the data active means activation above about 47%;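 further: 0% = vehicle wells and 100% = reference agonist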
FXIa inh 1536 = factor XIa (human) inhibition; 0.14% of 220,000 active; inhibition, % at 5 µM; purified FXIa, Boc-Glu-Ala-Arg-AMC fluorogenic substrate;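 active means inhibition of at least 40%; inactive means inhibition below 40%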;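 further: fluorescence of freed AMC excited at 355 nm; 0% = enzyme without compound and 100% = no enzyme blank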
KLK5 inh = kallikrein 5 (human) inhibition; Q9Y337; recombinant hK5, fluorogenic AMC substrate cleavage; inhibition, % at 5 µM; 0.59% of 210,000 active;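 active means inhibition of 40% or more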;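 further: 0% = enzyme controls without compound and 100% = no-enzyme blanks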
* hit, by the source's call; . = not tested or not shown.

SMILES	STAT3 act	FXIIa inh 1536	Thrombin inh	AHR act	FXIa inh 1536	KLK5 inh
Cc1ccc(NC(=O)CC2S/C(=N/c3nccs3)N(C)C2=O)cc1C (stereo unspecified)	98.8	9.8	-0.1	52.5*	0.8	-0.3
O=c1cc(-c2ccc(Cl)cc2)[nH]c2ccccc12	.	8.8	-5.2	22.7	5.4	0.7
CCn1c(SCC(=O)c2cc(OC)ccc2OC)nnc1C1CC1	98.0	.	.	21.5	.	.
CCN(CC)C(=O)c1[nH]cnc1C(=O)Nc1ccc(OC)cc1	.	0.7	-5.2	65.4*	-1.6	-2.9
O=C(/C=C/c1ccco1)Nc1cccc2cccnc12	117.2	4.9	1.3	47.7*	8.0	-5.3
CCC(NS(=O)(=O)c1ccc2c(c1)Cc1cc(S(=O)(=O)NC(CC)C(=O)O)ccc1-2)C(=O)O (stereo unspecified)	.	.	.	-1.0	.	.
COCc1cc(=O)n2c(-c3ccc(C)cc3)n[nH]c2n1	.	-3.0	-5.2	12.0	-9.8	20.2
N#Cc1ccc(Cl)cc1NC(=O)COC(=O)c1ccc(S(=O)(=O)N2CCCC2)cc1	133.8*	28.4	8.7	28.1	18.1	0.4
Cc1nn(C)c(C)c1S(=O)(=O)N1CCCC(C(=O)NCC2COc3ccccc3O2)C1 (stereo unspecified)	95.3	10.0	-4.9	-0.8	2.5	-1.1
OC1C2(Cc3ccccc3)CN3CCN(C2)CC1(Cc1ccccc1)C3 (stereo unspecified)	102.6	-4.3	2.8	-0.3	-6.1	110.3*
CCOC(=O)c1c(N)nn(C(C)=O)c1-c1ccccc1	108.4	-1.4	3.4	20.4	-6.8	86.1*
COc1ccc(CCC(=O)OCC(=O)NCc2ccccc2)cc1	.	.	.	0.1	.	.
COc1ccc(-c2cc(-c3ccc(Br)cc3)nc3ncnn23)cc1OC	88.8	-30.3	-3.8	53.9*	-4.9	-83.5
COc1cccc(/C=N/Nc2nc(Nc3ccccc3)nc(-n3nc(C)cc3C)n2)c1O	86.4	5.9	-5.0	60.1*	-4.0	-8.7
O=C(Nc1cc(Cl)cc(Cl)c1)N1CCCC1	.	2.0	-10.8	6.0	-1.3	0.1
CCOC(=O)N1CCC(NC(=O)c2ccc3nc4ccccc4c(=O)n3c2)CC1	124.8	-15.7	-5.0	.	-26.3	-23.5
CC(=O)C1=C(C)Nc2ncnn2C1c1ccc(Br)cc1 (stereo unspecified)	.	.	.	0.8	.	.
CC(=O)c1c(C)[nH]c(-c2ccccc2)nc1=S	.	3.6	-5.2	65.6*	-9.5	12.1
Cc1ccn(CC(=O)O)c(=O)c1	100.5	58.2*	-6.1	0.1	28.1	-1.6
O=C(C[n+]1cc(-c2ccc(F)cc2)n2c1CCC2)Nc1nc(-c2ccccc2)cs1	109.4	10.6	-8.0	14.1	1.8	-23.6
O=C1CC(c2ccccc2)CC(O)=C1C=Nc1cccc(Cl)c1 (stereo unspecified)	103.2	6.4	-4.6	47.9*	1.1	-21.3
COc1ccccc1C(=O)Nc1ccc(S(=O)(=O)NC2=NCCCCC2)cc1	73.2	24.6	12.9	-5.5	26.0	51.8*
CC(=O)c1c(C)nn(C(=O)c2cccs2)c1C	106.1	15.1	9.6	2.8	7.7	55.6*
Cc1nn2c3ccccc3nc2c2ccccc12	134.4*	7.3	-1.3	58.6*	0.4	0.7
CO/N=C/c1ccc(Sc2ccccc2)c([N+](=O)[O-])c1	103.7	16.1	5.6	1.7	7.3	-11.5
SMILES	STAT3 act	FXIIa inh 1536	Thrombin inh	AHR act	FXIa inh 1536	KLK5 inh
CCOC(=O)c1c(NC(=O)C(C)NCc2ccco2)sc2c1CCC(C)C2 (stereo unspecified)	90.6	8.0	4.1	50.6*	3.9	-18.1
COc1ccc(C)cc1NC(=O)C(OC(=O)c1cnc(C)cn1)c1ccccc1 (stereo unspecified)	.	.	.	60.3*	.	.
Cc1ccc(C)c(-c2nnc(NC(=O)CCS(=O)(=O)c3ccc(F)cc3)o2)c1	.	.	.	4.1	.	.
CC(C)CCN(C(=O)COc1ccc(C#N)cc1)c1c(N)n(Cc2ccccc2)c(=O)[nH]c1=O	101.6	5.8	-1.9	4.5	1.1	.
CCCn1nc(NC(=O)CC(C)C)c2cc3ccccc3nc21	114.7	4.1	3.9	78.1*	1.3	-12.1
CCCn1c(SCC(=O)Nc2cc(Cl)ccc2OC)nc(O)cc1=O	.	.	.	6.2	.	.
CCC(Sc1nc2n[nH]c(C)c2c(=N)n1-c1cccc(Cl)c1)C(=O)NCCOC (stereo unspecified)	100.1	19.2	1.7	63.2*	3.1	-9.7
CC(=O)N(CN1C(=O)c2ccccc2C1=O)c1cccc(C)c1	99.3	15.2	-11.9	1.6	3.1	-9.6
CCn1cc(-c2nnnn2-c2ccc(Cl)cc2)c(=O)c2ccccc21	90.2	2.9	-5.4	2.8	-6.7	-21.9
OCCNc1nc(N2CCCC2)nc(N2CCCC2)n1	108.1	0.0	-7.3	1.4	-2.0	-15.3
O=c1cnn(-c2ccccc2)c(-c2ccccc2)c1	101.8	17.7	-2.0	50.5*	3.2	0.4
CCOc1ccccc1-c1cc(C(=O)Nc2ccc(C(=O)O)cc2)c2ccccc2n1	.	.	.	17.5	.	.
Cc1ccc(S(=O)(=O)N(C)C)cc1NC(=O)c1cc(=O)c2ccccc2o1	.	.	.	5.0	.	.
COc1ccc(Cl)cc1N(CC(=O)NC(C)(C)C)S(=O)(=O)c1ccc(C)c([N+](=O)[O-])c1	102.3	20.4	29.1	2.8	12.4	44.8*
COc1ccc(NCC(=O)Nc2cc(S(=O)(=O)N3CCOCC3)ccc2N2CCOCC2)c(OC)c1	.	34.7	16.5	-3.6	41.9*	24.4
CS(=O)(=O)c1nc(-c2ccc(Br)cc2)n[nH]1	95.8	98.1*	-5.6	2.6	2.9	-1.7
O=C(Nc1nc(-c2cccc3ccccc23)cs1)c1cnccn1	85.2	13.3	0.3	49.3*	7.6	-62.0
CN(C)c1ccc(-c2sc(Nc3ccccc3)n[n+]2-c2ccc(F)cc2)cc1	.	.	.	13.3	.	.
Cc1cccnc1NC(=S)NC(=O)c1cccs1	153.9*	-12.9	2.7	16.1	2.9	1.2
CC(C)c1ccc(NC(=O)c2cc(S(=O)(=O)N3CCCC3)c[nH]2)cc1	.	.	.	48.5*	.	.
COc1ccc(/C=N/n2cc(-c3ccccc3)nc2N)cc1	98.1	5.5	4.3	67.8*	10.3	-8.7
Cc1cc(C)c2cc(C(=O)Nc3ccccc3)[nH]c2c1	.	1.8	-9.7	47.2*	-0.1	-6.4
CC(C)n1c(O)c(N=NC(=O)C2COc3ccccc3O2)c2ccccc21 (stereo unspecified)	132.3	9.2	-3.9	57.9*	3.9	5.7
Cc1cnc(C(=O)OC(C(=O)Nc2cc(C(F)(F)F)ccc2Cl)c2ccccc2)cn1 (stereo unspecified)	.	.	.	2.6	.	.
Cc1c(C(=O)O)cnc2cc(-c3ccc(Cl)cc3)nn12	106.6	7.1	-3.4	13.2	-1.8	-6.2
C/C(=N\NC(=O)COc1ccc(C(C)(C)C)cc1)c1ccc(-n2ccnc2)cc1	120.5	11.0	24.6	72.9*	6.0	9.2
COc1ccccc1/C=C/C(=O)c1cc(Br)ccc1OC(=O)c1ccco1	118.6	.	.	74.0*	.	.
Cc1cc(C)c2cc(C(=O)Nc3ccc4c(c3)OCO4)[nH]c2c1	.	2.5	1.7	10.5	3.9	2.2
O=C1CCCc2oc3c(cc(NS(=O)(=O)c4ccc5c6c(cccc46)C(=O)N5)c4ccccc43)c21	.	11.4	0.9	54.2*	2.2	-0.1
